From ChEMBL document CHEMBL1145529, “Synthesis of novel quinolone and quinoline-2-carboxylic acid (4-morpholin-4-yl-phenyl)amides: a late-stage diversification approach to potent 5HT1B antagonists” (Bioorg Med Chem, 2007)

Experiments:
[1] = target: T1, 5-hydroxytryptamine receptor 1B (Homo sapiens, UniProt P28222); test: Displacement of [3H]GR125743 from 5HT1B receptor transfected in CHO cells; assay type: cell-based
Summary of the method: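 Competition binding used a stably transfected CHO cell line expressing 5HT1B receptor. [3H]-GR125743 was the radioligand, and Ki values were derived from displacement.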

[2] = target: T1, 5-hydroxytryptamine receptor 1B; test: Antagonist activity at 5HT1B receptor expressed in CHO cells assessed as effect on 5-HT-induced stimulation of [35S]GTP-gamma-S binding at 10 uM; assay type: functional, cell-based

T1 sequence (P28222 whole entry): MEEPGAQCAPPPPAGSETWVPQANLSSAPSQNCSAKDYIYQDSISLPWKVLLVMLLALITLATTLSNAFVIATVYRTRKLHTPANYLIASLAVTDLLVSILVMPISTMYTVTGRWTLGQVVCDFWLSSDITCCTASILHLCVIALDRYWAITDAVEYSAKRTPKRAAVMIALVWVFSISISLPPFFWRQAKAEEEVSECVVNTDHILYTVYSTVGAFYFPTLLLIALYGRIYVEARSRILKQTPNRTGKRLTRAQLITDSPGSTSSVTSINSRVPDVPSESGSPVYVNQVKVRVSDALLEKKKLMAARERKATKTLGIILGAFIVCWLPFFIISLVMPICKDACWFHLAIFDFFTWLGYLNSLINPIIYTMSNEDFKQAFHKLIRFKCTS

| SMILES | Ki [1] | Intrinsic activity [2] |
| --- | --- | --- |
| COc1cc(N2CC[C@H](N(C)C)C2)c2[nH]c(C(=O)Nc3ccc(N4CCOCC4)cc3)cc(=O)c2c1 | > 1000 nM |  |
| COc1cc(N2CCN(C)CC2)c2nc(C(=O)Nc3ccc(N4CCOCC4)cc3)cc(N(C)C)c2c1 | 51 nM |  |
| COc1cc(N(C)CCCN(C)C)c2[nH]c(C(=O)Nc3ccc(N4CCOCC4)cc3)cc(=O)c2c1 | 292 nM |  |
| COc1cc(N2CCCN(C)CC2)c2[nH]c(C(=O)Nc3ccc(N4CCOCC4)cc3)cc(=O)c2c1 | 0.9 nM | -34% |
| COc1cc(C(=O)Nc2ccc(N3CCOCC3)cc2)nc2c(N3CCN(C)CC3)cc(F)cc12 | 30 nM |  |
| CN1CCN(c2cc(F)cc3c(=O)cc(C(=O)Nc4ccc(N5CCOCC5)cc4)[nH]c23)CC1 | 9.3 nM | -34% |
| COc1cc(N(C)C2CCN(C)C2)c2[nH]c(C(=O)Nc3ccc(N4CCOCC4)cc3)cc(=O)c2c1 (stereo not given) | > 1000 nM |  |
| COc1cc(N(C)CCN(C)C)c2[nH]c(C(=O)Nc3ccc(N4CCOCC4)cc3)cc(=O)c2c1 | 392 nM |  |

More lines, now with the values ahead:

| Ki [1] | Intrinsic activity [2] | SMILES |
| --- | --- | --- |
| 170 nM |  | CCN1CCC(N(CC)c2cc(OC)cc3c(=O)cc(C(=O)Nc4ccc(N5CCOCC5)cc4)[nH]c23)C1 (stereo not given) |
| 1300 nM |  | CNc1cc(C(=O)Nc2ccc(N3CCOCC3)cc2)nc2c(N3CCN(C)CC3)cc(OC)cc12 |
| 35 nM |  | COc1cc(N2CC[C@@H](N(C)C)C2)c2[nH]c(C(=O)Nc3ccc(N4CCOCC4)cc3)cc(=O)c2c1 |
| 3.5 nM | -34% | COc1cc(N2CCN(C)CC2)c2[nH]c(C(=O)Nc3ccc(N4CCOCC4)cc3)cc(=O)c2c1 |
